Data taken from publication PMC3257516 (Bioorganic & medicinal chemistry, 2011).
“And” between values parts separate entries of the source, which are not always exact repeats. Identical values can stand only once. “Also recorded” adds a separate entry of the source. Each block holds one compound with its values, some of them ahead of it.

What was measured:
[1] = Chemical stability of the inhibitors; type: physicochemical; details: compound not in complex with HPPK
HPPK [2] = target: HPPK (Escherichia coli, UniProt P26281); assay: Fluorometric titration of HPPK with inhibitor; type: binding, E. coli; details: ratio of Kd values, 19 versus 17
Procedure, shortened: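 Fluorescence titration of HPPK (initial 10 μM) with inhibitor dissolved in DMSO, added as aliquots from a 500 μM stock. Excitation/emission 420/450 nm or 450/480 nm depending on compound; slits 1 and 4 nm. Kd from nonlinear least-squares fit of fluorescence change to a quadratic single-site binding equation using total enzyme and total inhibitor concentrations.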

E. coli HPPK = E. coli HPPK (Escherichia coli, UniProt P26281); assay: HPPK enzyme inhibition assay with [α-32P]-ATP; type: biochemical; details: ratio of IC50 values, 19 versus 17
HPPK [3] = details: cited from earlier work

Chain of HPPK (Escherichia coli, UniProt P26281) (P26281 whole entry): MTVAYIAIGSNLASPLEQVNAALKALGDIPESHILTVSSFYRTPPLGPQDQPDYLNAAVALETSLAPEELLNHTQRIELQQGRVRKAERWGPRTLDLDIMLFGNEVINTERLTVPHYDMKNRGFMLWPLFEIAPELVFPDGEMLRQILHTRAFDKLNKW
Chain of E. coli HPPK (P26281 whole entry): as above

- chemical stability [1]: stable
Structure (SMILES): Nc1nc2ncc(CNCCN3CCC(SC[C@H]4O[C@@H](n5cnc6c(N)ncnc65)[C@H](O)[C@@H]4O)CC3)nc2c(=O)[nH]1 [Compound 17, 2-amino-6-[(2-{4-[5-(6-amino-purin-9-yl)-3,4-dihydroxy-tetrahydro-furan-2-ylmethylsulfanyl]-piperidin-1-yl}-ethylamino)-methyl]-3H-pteridin-4-one]

Structure (SMILES): CC1(C)Nc2nc(N)[nH]c(=O)c2N=C1CNCCN1CCC(SCC2OC(n3cnc4c(N)ncnc43)C(O)C2O)CC1 (centres unmarked) [Compound 18, 2-amino-6-[(2-{4-[5-(6-amino-purin-9-yl)-3,4-dihydroxy-tetrahydro-furan-2-ylmethylsulfanyl]-piperidin-1-yl}-ethylamino)-methyl]-7,7-dimethyl-7,8-dihydro-3H pteridin-4-one]
- chemical stability [1]: not stable; also recorded: tends to degrade

Structure (SMILES): CC1(C)Nc2nc(N)[nH]c(=O)c2N=C1C(=O)NCCN1CCC(SC[C@H]2O[C@@H](n3cnc4c(N)ncnc43)[C@H](O)[C@@H]2O)CC1 [Compound 19, 2-amino-7,7-dimethyl-4-oxo-3,4,7,8-tetrahydro-pteridine-6-carboxylic acid (2-{4-[5-(6-amino-purin-9-yl)-3,4-dihydroxy-tetrahydro-furan-2-ylmethylsulfanyl]-piperidin-1-yl}-ethyl)-amide]
- increased binding affinity over 17 (HPPK [2]): 60 fold and ~ 60 fold
- chemical stability [1]: stable
- increased inhibition ability over 17 (E. coli HPPK): 30 fold

Structure (SMILES): Nc1nc2c(c(=O)[nH]1)N=C(CO)CN2 [HP, 6-hydroxymethyl-7,8-dihydropterin]
- Kd for the binding of HP to ligand-free HPPK (HPPK [3]): mM range
- Kd for the binding of HP to the HPPK MgATP complex (HPPK [3]): sub-μM range

Structure (SMILES): Nc1ncnc2c1ncn2[C@@H]1O[C@H](COP(=O)(O)OP(=O)(O)OP(=O)(O)O)[C@@H](O)[C@H]1O [MgATP]
- Kd (HPPK [3]; read-out: Kd for the binding of MgATP to HPPK): 2.6 to 4.5 µM
